The structures appear in SMILES notation.

For data set [1], the target named is Survival motor neuron protein (Homo sapiens) (UniProt Q16637). In words: Activation of SMN expressed in HEK293 cells assessed as concentration required to reach 50% of maximum luciferase signal by SMN2-promotor driven luciferase reporter gene assay. The class given is cell-based. In short, it runs like this: (§1)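 HEK-293 cells stably carrying the SMN2 reporter construct, kept in DMEM with 10% FCS, glutamax, pyruvate, pen/strep and 200 µg/mL hygromycin, and assayed without hygromycin. 2,000 cells/well were plated and adhered overnight at 37 °C, 5% CO2. Compounds were added as a 7-point titration, 50 µM to 25 nM final, in 0.46% DMSO, for 30–36 h. OneGlo luminescence was normalized to 4.5 mM sodium butyrate (100%) and DMSO (0%).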

Data set [2] has the same target. In words: Activation of SMN expressed in HEK293 cells assessed as rate of induction by SMN2-promotor driven luciferase reporter gene assay relative to basal level. On the set-up: concentration or dose not given beside the values. The class given is cell-based. The procedure, abridged: as §1
A further data set concerns Liver. In words: Half-life in mouse liver microsome at 1 uM. The class given is ADME. The note with it: microsomes.
For data set [3], the target named is T1, Luciferin 4-monooxygenase (Luciola lateralis, UniProt Q01158).
T1 sequence (Q01158 whole entry): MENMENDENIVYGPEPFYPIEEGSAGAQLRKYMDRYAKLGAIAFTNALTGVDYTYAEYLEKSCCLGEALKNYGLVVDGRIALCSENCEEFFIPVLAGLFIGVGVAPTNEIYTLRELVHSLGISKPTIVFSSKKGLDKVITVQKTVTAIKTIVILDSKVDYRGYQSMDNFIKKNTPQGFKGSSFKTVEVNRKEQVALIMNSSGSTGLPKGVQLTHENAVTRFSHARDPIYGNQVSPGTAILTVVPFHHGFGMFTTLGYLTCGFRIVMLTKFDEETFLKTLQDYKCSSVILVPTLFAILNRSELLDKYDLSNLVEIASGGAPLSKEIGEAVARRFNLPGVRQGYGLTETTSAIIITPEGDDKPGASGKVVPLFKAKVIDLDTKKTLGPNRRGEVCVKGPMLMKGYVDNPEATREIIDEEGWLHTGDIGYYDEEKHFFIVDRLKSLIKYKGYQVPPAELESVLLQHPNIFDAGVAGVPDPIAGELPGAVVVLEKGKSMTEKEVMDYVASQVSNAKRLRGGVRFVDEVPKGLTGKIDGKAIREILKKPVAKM
In words: Inhibition of fire fly luciferase. Further details: species or system Aquatica lateralis. To be noted: read-out: IC50.

Survival motor neuron protein (Homo sapiens), sequence (Q16637 whole entry): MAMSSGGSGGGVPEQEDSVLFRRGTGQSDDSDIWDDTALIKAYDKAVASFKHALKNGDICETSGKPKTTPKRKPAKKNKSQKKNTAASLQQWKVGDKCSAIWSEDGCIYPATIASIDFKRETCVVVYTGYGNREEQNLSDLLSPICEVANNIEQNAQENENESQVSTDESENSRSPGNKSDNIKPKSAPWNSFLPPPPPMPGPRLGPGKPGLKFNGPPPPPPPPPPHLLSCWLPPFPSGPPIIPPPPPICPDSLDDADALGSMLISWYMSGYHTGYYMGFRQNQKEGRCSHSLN

Take `COc1ccc(-c2csc(N3CCC(C(N)=O)CC3)n2)cc1`: the Activity stood at 7.72 µM in data set [1] and 209% in data set [2].
As to `CNC(=O)C1CCN(c2nc(-c3ccc(Br)cc3)cs2)CC1`, the Activity in data set [1] was found to be 7.72 µM; in data set [2], 101%.
For `O=C(C1CCN(c2nc(-c3ccc(Br)cc3)cs2)CC1)N1CCOCC1`, in that order: 30.8 µM and 77%.
The corresponding values for `NC(=O)C1CCN(c2nc(-c3ccc4c(c3)OCCO4)cs2)CC1` are 0.77 µM and 459%.
The corresponding values for `Cc1ccc(-c2ccnc(N3CCC(C(N)=O)CC3)n2)cc1` are 0.387 µM and 444%.
With `CN(C)c1cccc(-c2ncc(F)c(N3CCC(C(N)=O)CC3)n2)c1`, the Activity in data set [1] is 3.07 µM; in data set [2], 141%.
`CCOC(=O)C1CCN(c2nc(-c3ccc(Br)cc3)cs2)CC1`: the Activity was 7.72 µM in data set [1] and 550% in data set [2].
The corresponding values for `NC(=O)C1CCN(c2nc(-c3ccc(Oc4ccccc4)cc3)cs2)CC1` are 4.87 µM and 240%.
As for `NC(=O)C1CCN(c2ncnc(-c3ccc4c(c3)OCCCO4)n2)CC1`, the Activity was 2.44 µM in data set [1] and 186% in data set [2].
On to `NC(=O)C1CCN(c2nc(-c3ccc4c(c3)OCO4)cs2)CC1`, for which the figures for the Activity in data set [1] and in data set [2] were 2.44 µM and 359%, respectively.
Take `CN(C)c1cccc(-c2nccc(N3CCC(C(N)=O)CC3)n2)c1`: the results for the Activity in data set [1] and in data set [2] were 12.2 µM and 306%, respectively.
The corresponding values for `NC(=O)C1CCN(c2nc(-c3ccc(F)cc3)cs2)CC1` are 3.87 µM and 288%.
For `NC(=O)C1CCN(c2nc(-c3ccc([N+](=O)[O-])cc3)cs2)CC1`, the values for the Activity in data set [1] and in data set [2] were 15.4 µM and 254%, respectively.
With `NC(=O)C1CCN(c2ncc(-c3cccc(N4CCCCC4)c3)s2)CC1`, the Activity was determined as 1.54 µM in data set [1] and 565% in data set [2].
For `Cn1ccc2cc(-c3csc(N4CCC(C(N)=O)CC4)n3)ccc21`, in that order: 7.72 µM and 534%.
`Brc1ccc(-c2csc(N3CCC(c4nnn[nH]4)CC3)n2)cc1`: the values for the Activity in data set [1] and in data set [2] were 12.2 µM and 67%, respectively.
Turning to `COc1ccc(-c2cnc(N3CCC(C(N)=O)CC3)s2)cc1OC`, the Activity came to 9.72 µM in data set [1] and 209% in data set [2].
For the molecule `NC(=O)C1CCN(c2ncc(-c3cccc(F)c3)s2)CC1`, the Activity is 2.44 µM in data set [1] and 601% in data set [2].
The corresponding values for `COc1ccc(-c2csc(N3CCC(C(N)=O)CC3)n2)cc1OC` are 12.2 µM and 59%.
As to `Cc1ccc(-c2cnc(N3CCC(C(N)=O)CC3)s2)cc1`, the t1/2 in the data set on Liver came out at 7 min. Further, the Activity in data set [1] stood at 0.077 µM; in data set [2], 609%. In data set [3], the IC50 was 6.4 µM.
As to `NC(=O)C1CCN(c2nc(-c3ccccc3)cs2)CC1`, the Activity in data set [1] came out at 7.72 µM; in data set [2], 167%.
For `COc1cccc(-c2csc(N3CCC(C(N)=O)CC3)n2)c1`, in that order: 1.94 µM and 357%.
For `NC(=O)C1CCN(c2nc(-c3cccc(F)c3)cs2)CC1`, in that order: 9.72 µM and 64%.
As to `NC(=O)C1CCN(c2nc(-c3ccc(C(F)(F)F)cc3)cs2)CC1`, the Activity in data set [1] worked out at 2.44 µM; in data set [2] it was 386%.
The corresponding values for `NC(=O)C1CCN(c2nc(-c3ccccc3Cl)cs2)CC1` are 7.72 µM and 57%.
The corresponding values for `CC(C)Oc1ccc(-c2csc(N3CCC(C(N)=O)CC3)n2)cc1` are 3.87 µM and 178%.
Take `COc1cc(OC)cc(-c2csc(N3CCC(C(N)=O)CC3)n2)c1`: the Activity worked out at 7.72 µM in data set [1] and 45% in data set [2].
The corresponding values for `NC(=O)C1CCN(c2ncc(-c3ccc(Cl)cc3)s2)CC1` are 0.154 µM and 498%.
The corresponding values for `NC(=O)C1CCN(c2nc(-c3ccc(OC(F)(F)F)cc3)cs2)CC1` are 3.07 µM and 297%.
On to `CN(C)C(=O)c1ccc(-c2csc(N3CCC(C(N)=O)CC3)n2)cc1`, for which the values for the Activity in data set [1] and in data set [2] were 12.2 µM and 51%, respectively.
Turning to `CN(C)c1cccc(-c2csc(N3CCC(C(N)=O)CC3)n2)c1`, the Activity worked out at 0.97 µM in data set [1] and 504% in data set [2].
The corresponding values for `CC(=O)c1cccc(-c2csc(N3CCC(C(N)=O)CC3)n2)c1` are 3.87 µM and 356%.
For the molecule `NC(=O)C1CCN(c2nc(-c3cccs3)cs2)CC1`, the values for the Activity in data set [1] and in data set [2] were 7.72 µM and 51%, respectively.
Turning to `NC(=O)C1CCN(c2nc(-c3ccccc3F)cs2)CC1`, the Activity in data set [1] came out at 2.44 µM; in data set [2], 274%.
As to `NC(=O)C1CCN(c2ncc(-c3ccc(Br)cc3)s2)CC1`, the results for the Activity in data set [1] and in data set [2] were 0.224 µM and 599%, respectively.
For `CN(C)c1cccc(-c2nnc(N3CCC(C(N)=O)CC3)s2)c1`, in that order: 0.387 µM and 448%.
For `CC(=O)NC1CCN(c2nc(-c3ccc(Br)cc3)cs2)CC1`, in that order: 15.4 µM and -57%.
The corresponding values for `CN(C)c1cccc(-c2cc(N3CCC(C(N)=O)CC3)ncn2)c1` are 3.87 µM and 81%.
In the case of `CN(C)c1cccc(-c2ncnc(N3CCC(C(N)=O)CC3)n2)c1`, the results for the Activity in data set [1] and in data set [2] were 1.22 µM and 200%, respectively.
Turning to `CC(C)Oc1cccc(-c2csc(N3CCC(C(N)=O)CC3)n2)c1`, the Activity came out at 0.77 µM in data set [1] and 605% in data set [2].
For `NC(=O)C1CCN(c2nccc(-c3ccc4c(c3)OCCO4)n2)CC1`, in that order: 1.22 µM and 364%.
The corresponding values for `NC(=O)C1CCN(c2nc(-c3ccc(-c4ccccc4)cc3)cs2)CC1` are 24.4 µM and 58%.
The corresponding values for `NC(=O)C1CCN(c2ncc(-c3ccc4c(c3)OC(F)(F)O4)s2)CC1` are 0.194 µM and 598%.
On to `O=C(Nc1ccccc1)C1CCN(c2nc(-c3ccc(Br)cc3)cs2)CC1`, for which the Activity in data set [1] came to 2.44 µM; in data set [2], 262%.
For `CC(=O)C1CCN(c2ncc(-c3cccc(N(C)C)c3)s2)CC1`, in that order: 3.07 µM and 224%.
In the case of `NC(=O)C1CCN(c2nc(-c3cccc([N+](=O)[O-])c3)cs2)CC1`, the Activity in data set [1] came to 3.87 µM; in data set [2], 20%.
The corresponding values for `NC(=O)C1CCN(c2cc(-c3ccc4c(c3)OCCCO4)ncn2)CC1` are 7.72 µM and 211%.
Regarding `NC(=O)C1CCN(c2nc(-c3cccc(Br)c3)cs2)CC1`, the Activity in data set [1] came out at 30.8 µM; in data set [2], 57%.
The corresponding values for `N#CC1CCN(c2nc(-c3ccc(Br)cc3)cs2)CC1` are 30.7 µM and 78%.
For `NC(=O)C1CCN(c2ncc(-c3ccc4c(c3)OCCO4)s2)CC1`, in that order: 0.097 µM and 424%.
For the molecule `NC(=O)C1CCN(c2nc(-c3cccc4sc5ccccc5c34)cs2)CC1`, the figures for the Activity in data set [1] and in data set [2] were 30.7 µM and 369%, respectively.
For the molecule `NC(=O)C1CCN(c2nc(-c3ccc4c(c3)OCCCO4)cs2)CC1`, the Activity was 0.49 µM in data set [1] and 443% in data set [2].
The corresponding values for `CN(C)c1cccc(-c2cnc(N3CCC(c4ncc[nH]4)CC3)s2)c1` are 7.72 µM and 188%.
For `CN(C)c1cccc(-c2nc(N3CCC(C(N)=O)CC3)ncc2F)c1`, in that order: 0.387 µM and 373%.
For `Cc1ccc(-c2nnc(N3CCC(C(N)=O)CC3)s2)cc1`, in that order: 0.244 µM and 54%.
In the case of `NC1CCN(c2nc(-c3ccc(Br)cc3)cs2)CC1`, the Activity in data set [1] was 2.44 µM; in data set [2], 182%.
As for `NC(=O)C1CCN(c2nc(-c3ccc4occc(=O)c4c3)cs2)CC1`, the Activity in data set [1] worked out at 15.4 µM; in data set [2], 589%.
`COc1cc(-c2csc(N3CCC(C(N)=O)CC3)n2)cc(OC)c1OC`: the Activity in data set [1] came out at 19.4 µM; in data set [2], 73%.
As to `NC(=O)C1CCN(c2nc(-c3ccc4ccccc4c3)cs2)CC1`, the Activity in data set [1] was 7.72 µM; in data set [2], 162%.
The corresponding values for `CC(C)COc1ccc(-c2csc(N3CCC(C(N)=O)CC3)n2)cc1` are 3.07 µM and 54%.
With `CN(C)c1cccc(-c2cnc(N3CCC(C(N)=O)CC3)nc2)c1`, the figures for the Activity in data set [1] and in data set [2] were 0.613 µM and 236%, respectively.
The corresponding values for `Brc1ccc(-c2csc(N3CCCCC3)n2)cc1` are 19.4 µM and 272%.

Source of the values: ChEMBL document CHEMBL1821687, “Discovery, synthesis, and biological evaluation of novel SMN protein modulators” (J Med Chem, 2011).
